The text below walks through data of ChEMBL document CHEMBL1687758, “Azithromycin alters macrophage phenotype and pulmonary compartmentalization during lung infection with Pseudomonas” (2010).

Test [1] relates to Mus musculus. Put plainly: Immunomodulatory activity in Pseudomonas aeruginosa M57-15 infected C57BL/6 mouse lung assessed as increase of CD80 expression in CD11b+ Gr1+ cells in alveolar space at 0.16 g/kg, po measured after 7 days by flow cytometry. It counts as functional, organism-based. An outline of the steps: (§1)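 Oral gavage of 0.16 g/kg daily (2% methylcellulose vehicle) began 4 days before intratracheal bead infection (1 × 105 to 2 × 10^5 CFU). On days 3, 7 and 14, cells were taken from lavage (0.3 mM EDTA buffer) and from collagenase/DNase lung digest (1 h, 37°C). Cells were stained for CD11b, CD11c, Gr-1, CD4, CD80, MHC-II and MR, with more than 50,000 events acquired. Counts were gated percent × manual cell count.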
For orientation: A flow cytometer gives signals particle by particle.

The test system of test [2] is Mus musculus. Put plainly: Immunomodulatory activity in Pseudomonas aeruginosa M57-15 infected C57BL/6 mouse lung assessed as increase of CD80 expression in CD11b+ Gr1+ cells in lung digest at 0.16 g/kg, po measured after 7 days by flow cytometry. It is filed as functional, organism-based. An outline of the steps: as §1
In test [3] the test system is Mus musculus. Put plainly: Immunomodulatory activity in Pseudomonas aeruginosa M57-15 infected C57BL/6 mouse lung assessed as CD11b-c+ cell expression level in lung digest at 0.16 g/kg, po measured after 3 days by flow cytometry (reference value: 19.71 +/- 3.89 %). It is filed as functional. An outline of the steps:
as §1

Test [4] deals with Mus musculus. The test can be described thus: Immunomodulatory activity in Pseudomonas aeruginosa M57-15 infected C57BL/6 mouse lung assessed as CD11b+c- cell expression level in lung digest at 0.16 g/kg, po measured after 7 days by flow cytometry (reference value: 17.07 +/- 4.84 %). It counts as functional. The procedure, abridged: as §1
Test [5] relates to Mus musculus. Put plainly: Immunomodulatory activity in Pseudomonas aeruginosa M57-15 infected C57BL/6 mouse lung assessed as CD11b+c- cell expression level in lung lavage fluid at 0.16 g/kg, po measured after 3 days by flow cytometry (reference value: 1.20 +/- 0.41 %). It is filed as functional. An outline of the steps: as §1
Test [6] relates to Mus musculus. Put plainly: Immunomodulatory activity in Pseudomonas aeruginosa M57-15 infected C57BL/6 mouse lung assessed as CD11b+c- cell expression level in lung lavage fluid at 0.16 g/kg, po measured after 14 days by flow cytometry (reference value: 1.15 +/- 0.62 %). It is filed as functional. The procedure, abridged:
as §1

Test [7] concerns Mus musculus. Put plainly: Immunomodulatory activity in Pseudomonas aeruginosa M57-15 infected C57BL/6 mouse lung assessed as CD11b+c+ cell expression level in lung digest at 0.16 g/kg, po measured after 7 days by flow cytometry (reference value: 5.16 +/- 1.09 %). It is filed as functional. An outline of the steps:
as §1

Test [8] relates to Mus musculus. The test can be described thus: Immunomodulatory activity in Pseudomonas aeruginosa M57-15 infected C57BL/6 mouse lung assessed as CD11b+c- cell expression level in lung lavage fluid at 0.16 g/kg, po measured after 7 days by flow cytometry (reference value: 1.13 +/- 0.30 %). It counts as functional. The procedure, abridged: as §1
The subject of test [9] is Mus musculus. Put plainly: Immunomodulatory activity in Pseudomonas aeruginosa M57-15 infected C57BL/6 mouse lung assessed as increase of CD4+ T cell in lung lavage fluid at 0.16 g/kg, po measured after 7 to 14 days by flow cytometry. It is filed as functional, organism-based. The procedure, abridged: as §1
Test [10] relates to Mus musculus. The test can be described thus: Immunomodulatory activity in Pseudomonas aeruginosa M57-15 infected C57BL/6 mouse lung assessed as increase of total cells in lung digest at 0.16 g/kg, po measured after 14 days by flow cytometry. It is filed as functional, organism-based. An outline of the steps:
as §1

In test [11] the test system is Mus musculus. Put plainly: Immunomodulatory activity in Pseudomonas aeruginosa M57-15 infected C57BL/6 mouse lung assessed as decrease of IL-10 production in CD11b+ cells in lung lavage fluid at 0.16 g/kg, po measured after 7 days by flow cytometry. It counts as functional, organism-based. The procedure, abridged: (§2)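 The first 1-ml lavage wash was frozen at −80°C. Samples diluted 5-fold were incubated 3 h at room temperature with capture beads for a cytometric bead array (IL-12p70, CCL2, TNF-α, IL-10, IFN-γ, IL-6) plus a PE-conjugated detection antibody. Fluorescence was read by flow cytometry against standard curves. Mice had daily oral 0.16 g/kg from 4 days before intratracheal infection.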

Test [12] deals with Mus musculus. The test can be described thus: Immunomodulatory activity in Pseudomonas aeruginosa M57-15 infected C57BL/6 mouse lung assessed as decrease of TNFalpha production in CD11b+ cells in lung digest at 0.16 g/kg, po measured after 7 days by flow cytometry. It counts as functional, organism-based. The procedure, abridged: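 Lung digest cells (2 × 106) were stimulated for 4 h with 50 ng/ml PMA and 500 ng/ml ionomycin plus 10 μg/ml brefeldin A. They were surface-stained for CD11b/CD11c, fixed in 4% formalin, permeabilized with 0.05% saponin, Fc-blocked, and stained for intracellular TNF-α and IL-10 for flow cytometry. Mice were dosed at 0.16 g/kg by daily oral gavage from 4 days before infection.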

The test system of test [13] is Mus musculus. Put plainly: Immunomodulatory activity in Pseudomonas aeruginosa M57-15 infected C57BL/6 mouse lung assessed as increase of CD4+ T cell in alveolar space at 0.16 g/kg, po measured after 7 days by flow cytometry. It is filed as functional, organism-based. An outline of the steps:
as §1

The test system of test [14] is Mus musculus. Put plainly: Immunomodulatory activity in Pseudomonas aeruginosa M57-15 infected C57BL/6 mouse lung assessed as reduction of CD11b- and Gr-1+ cells infiltration in lung lavage fluid at 0.16 g/kg, po measured after 7 days by flow cytometry. It counts as functional, organism-based. Conditions: in the assay text read “lung digest” for “lung lavage fluid”. The procedure, abridged: as §1

Test [15] concerns Mus musculus. The test can be described thus: Immunomodulatory activity in Pseudomonas aeruginosa M57-15 infected C57BL/6 mouse lung assessed as decrease of IFN-gamma production in CD11b+ cells in lung lavage fluid at 0.16 g/kg, po measured after 7 days by flow cytometry. It is filed as functional, organism-based. The procedure, abridged: as §2
Test [16] relates to Mus musculus. The test can be described thus: Immunomodulatory activity in Pseudomonas aeruginosa M57-15 infected C57BL/6 mouse lung assessed as increase of arginase activity in lung digest at 0.16 g/kg, po measured after 7 days.
Test [17] relates to Mus musculus. The test can be described thus: Immunomodulatory activity in Pseudomonas aeruginosa M57-15 infected C57BL/6 mouse lung assessed as CD11b+c+ cell expression level in lung lavage fluid at 0.16 g/kg, po measured after 7 days by flow cytometry (reference value: 1.51 +/- 1.53 %). It is filed as functional. The procedure, abridged:
as §1

For test [18], the system named is Mus musculus. Put plainly: Immunomodulatory activity in Pseudomonas aeruginosa M57-15 infected C57BL/6 mouse lung assessed as CD11b-c+ cell expression level in lung digest at 0.16 g/kg, po measured after 7 days by flow cytometry (reference value: 29.15 +/- 3.98 %). It is filed as functional. The procedure, abridged: as §1
Test [19] has as its system Mus musculus. The test can be described thus: Immunomodulatory activity in Pseudomonas aeruginosa M57-15 infected C57BL/6 mouse lung assessed as CD11b-c+ cell expression level in lung lavage fluid at 0.16 g/kg, po measured after 14 days by flow cytometry (reference value: 72.38 +/- 13.69 %). It is filed as functional. The procedure, abridged:
as §1

Test [20] concerns Mus musculus. Put plainly: Immunomodulatory activity in Pseudomonas aeruginosa M57-15 infected C57BL/6 mouse lung assessed as increase of mannose receptor expression in CD11b+ Gr1+ cells in alveolar space at 0.16 g/kg, po measured after 7 days by flow cytometry. It is filed as functional, organism-based. The procedure, abridged:
as §1

Test [21] concerns Mus musculus. The test can be described thus: Immunomodulatory activity in Pseudomonas aeruginosa M57-15 infected C57BL/6 mouse lung assessed as decrease of TNFalpha production in CD11b+ cells in lung lavage fluid at 0.16 g/kg, po measured after 7 days by flow cytometry. It counts as functional, organism-based. The procedure, abridged: as §2
For test [22], the system named is Mus musculus. Put plainly: Immunomodulatory activity in Pseudomonas aeruginosa M57-15 infected C57BL/6 mouse lung assessed as CD11b+c+ cell expression level in lung lavage fluid at 0.16 g/kg, po measured after 3 days by flow cytometry (reference value: 2.38 +/- 0.75 %). It is filed as functional. An outline of the steps: as §1

Active and inactive are the calls of the source. The calls are words filed in the database; no cut-off is given here.

Regarding `CC[C@H]1OC(=O)[C@H](C)[C@@H](O[C@H]2C[C@@](C)(OC)[C@@H](O)[C@H](C)O2)[C@H](C)[C@@H](O[C@@H]2O[C@H](C)C[C@H](N(C)C)[C@H]2O)[C@](C)(O)C[C@@H](C)CN(C)[C@H](C)[C@@H](O)[C@]1(C)O` [AZITHROMYCIN], the result in the test with Mus musculus [1], with Mus musculus [2], with Mus musculus [9], with Mus musculus [10], with Mus musculus [12] and in the test with Mus musculus [13] was Active. Also, the outcome in the test with Mus musculus [14], in the test on Mus musculus [16], with Mus musculus [20] and in the test on Mus musculus [21] was Active. Moreover, the Activity came to 20.92% in the test with Mus musculus [3]; 16.83% in the test on Mus musculus [4]; 0.42% in the test on Mus musculus [5]; 2.24% in the test with Mus musculus [6]; 17.1% in the test with Mus musculus [7]; 13.3% in the test on Mus musculus [8]. Further, the Activity amounted to 21.67% in the test with Mus musculus [17], 20.36% in the test with Mus musculus [18], 46.16% in the test on Mus musculus [19] and 2.37% in the test with Mus musculus [22]. The result with Mus musculus [11] and with Mus musculus [15] was inactive.
